# Experimental data reported in ChEMBL document CHEMBL1141286, “Benzochromenones from the marine crinoid Comantheria rotula inhibit hypoxia-inducible factor-1 (HIF-1) in cell-based reporter assays and differentially suppress the growth of certain tumor cell lines” (J Nat Prod, 2007).
# How the values were obtained:
# HL-60 = assay: Growth inhibition of human HL60 cells; assay type: functional
# SN12C = assay: Growth inhibition of human SN12C cells; assay type: functional
# OVCAR-8 = assay: Growth inhibition of human OVACAR8 cells; assay type: functional
# CCRF-CEM = assay: Growth inhibition of human CCRF-CEM cells; assay type: functional
# Hs-578T = assay: Growth inhibition of human HS578T cells; assay type: functional
# NCI/ADR-RES = assay: Growth inhibition of human NCI/ADR-RES cells; assay type: functional
# [1] = Inhibition of 1,10-phenanthroline-induced HIF1 activation in T47D cells by TK-luciferase assay; assay type: cell-based; settings: Homo sapiens
# Summary of the method: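 HIF-1 reporter (pHRE-TK-Luc) assays in transfected PC-3 or T47D cells; HIF-1 induced by hypoxia or by the hypoxia mimetic 1,10-phenanthroline (10 μM); compounds at half-log concentrations; luciferase activity measured; IC50 from experiments in triplicate.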
# MDA-MB-435 = assay: Growth inhibition of human MDA-MB-435 cells; assay type: functional
# SF-539 = assay: Growth inhibition of human SF539 cells; assay type: functional
# NCI-H522 = assay: Growth inhibition of human NCI-H522 cells; assay type: functional
# [2] = Growth inhibition of human OVACAR3 cells; assay type: functional
# U-251 = assay: Growth inhibition of human U251 cells; assay type: functional
# DU-145 = assay: Growth inhibition of human DU145 cells; assay type: functional
# MCF7 = assay: Growth inhibition of human MCF7 cells; assay type: functional
# Malme-3M = assay: Growth inhibition of human MALME-3M cells; assay type: functional
# A498 = assay: Growth inhibition of human A498 cells; assay type: functional
# OVCAR-5 = assay: Growth inhibition of human OVACAR5 cells; assay type: functional
# T47D = assay: Growth inhibition of human T47D cells; assay type: functional
# ACHN = assay: Growth inhibition of human ACHN cells; assay type: functional
# A549 = assay: Growth inhibition of human A549 cells; assay type: functional
# NCI-H23 = assay: Growth inhibition of human NCI-H23 cells; assay type: functional
# [3] = read-out: Log LC50 (the source's name) (converted)
compound,measurement,setting,value
COc1cc(O)cc2cc3oc(C)cc(=O)c3c(OC)c12 [COMANTHERIN],GI50,HL-60,> 100 µM
same,LC50,HL-60,> 100 µM
same,TGI,HL-60; read-out: Log TGI (converted),> 100 µM
same,GI50,SN12C,> 100 µM
same,LC50,SN12C,> 100 µM
same,TGI,SN12C; read-out: Log TGI (converted),> 100 µM
same,GI50,OVCAR-8,> 100 µM
same,LC50,OVCAR-8,> 100 µM
same,TGI,OVCAR-8; read-out: Log TGI (converted),> 100 µM
same,GI50,CCRF-CEM,2.09 µM
same,LC50,CCRF-CEM,> 100 µM
same,TGI,CCRF-CEM; read-out: Log TGI (converted),> 100 µM
same,GI50,Hs-578T,21.9 µM
same,LC50,Hs-578T,> 100 µM
same,TGI,Hs-578T; read-out: Log TGI (converted),> 100 µM
same,GI50,NCI/ADR-RES,> 100 µM
same,LC50 (concentration killing 50% of cells),NCI/ADR-RES,> 100 µM
same,TGI,NCI/ADR-RES; read-out: Log TGI (converted),> 100 µM
same,IC50,[1],2.7 µM
same,GI50,MDA-MB-435,> 100 µM
same,LC50,MDA-MB-435,> 100 µM
same,TGI,MDA-MB-435; read-out: Log TGI (converted),> 100 µM
same,GI50,SF-539,> 100 µM
same,LC50,SF-539,> 100 µM
same,TGI,SF-539; read-out: Log TGI (converted),> 100 µM
same,GI50,NCI-H522,> 100 µM
same,CC50,NCI-H522; [3],> 100 µM
same,TGI,NCI-H522; read-out: Log TGI (converted),> 100 µM
same,GI50,[2],> 100 µM
same,CC50,[2]; [3],> 100 µM
same,TGI,[2]; read-out: Log TGI (converted),> 100 µM
same,GI50,U-251,100 µM
same,LC50,U-251,> 100 µM
same,TGI,U-251; read-out: Log TGI (converted),> 100 µM
same,GI50,DU-145,> 100 µM
same,CC50,DU-145; [3],> 100 µM
same,TGI,DU-145; read-out: Log TGI (converted),> 100 µM
same,GI50,MCF7,> 100 µM
same,LC50,MCF7,> 100 µM
same,TGI,MCF7; read-out: Log TGI (converted),> 100 µM
same,GI50,Malme-3M,> 100 µM
same,CC50,Malme-3M; [3],> 100 µM
same,TGI,Malme-3M; read-out: Log TGI (converted),> 100 µM
same,GI50,A498,> 100 µM
same,LC50,A498,> 100 µM
same,TGI,A498; read-out: Log TGI (converted),> 100 µM
same,GI50,OVCAR-5,> 100 µM
same,LC50,OVCAR-5,> 100 µM
same,TGI,OVCAR-5; read-out: Log TGI (converted),> 100 µM
same,GI50,T47D,81.3 µM
same,LC50,T47D,> 100 µM
same,TGI,T47D; read-out: Log TGI (converted),> 100 µM
same,GI50,ACHN,> 100 µM
same,CC50,ACHN; [3],> 100 µM
same,TGI,ACHN; read-out: Log TGI (converted),> 100 µM
same,GI50,A549,> 100 µM
same,CC50,A549; [3],> 100 µM
same,TGI,A549; read-out: Log TGI (converted),> 100 µM
same,GI50,NCI-H23,> 100 µM
same,CC50,NCI-H23; [3],> 100 µM
same,TGI,NCI-H23; read-out: Log TGI (converted),> 100 µM
